# Tests used:
# Staphylococcus aureus [1] = assay: Antibacterial activity against Methicillin-resistant Staphylococcus aureus assessed as inhibition of bacterial growth at 0.03 ug/ml by CLSI broth microdilution method; type: functional
# Method in brief: (§1)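 Recent clinical isolates from skin/soft tissue, bloodstream and respiratory specimens. Tested by broth microdilution per CLSI M7-A7 and M100-S18, with the appropriate quality controls. The thymidine content of the test medium was assessed to rule out artifactual inhibition.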
# Staphylococcus aureus [2] = assay: Antibacterial activity against Methicillin-resistant Staphylococcus aureus assessed as inhibition of bacterial growth at 0.015 ug/ml by CLSI broth microdilution method; type: functional; method in brief: as §1
# Enterococcus faecalis = assay: Antibacterial activity against Enterococcus faecalis assessed as inhibition of bacterial growth at <= 0.008 ug/ml by CLSI broth microdilution method; type: functional
# Method in brief: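 Clinical isolates from skin/soft tissue, bloodstream and respiratory specimens were tested by broth microdilution per CLSI M7-A7 and M100-S18, with quality controls. Values are the number of isolates inhibited at each concentration, or MIC / percent susceptible. Highest concentration tested was 8 µg/ml for iclaprim and trimethoprim-sulfamethoxazole, and 64 µg/ml for trimethoprim.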
# Staphylococcus aureus [3] = assay: Antibacterial activity against Methicillin-sensitive Staphylococcus aureus assessed as inhibition of bacterial growth at <= 0.008 ug/ml by CLSI broth microdilution method; type: functional; method in brief: as §1
# Staphylococcus aureus [4] = assay: Antibacterial activity against Methicillin-sensitive Staphylococcus aureus assessed as inhibition of bacterial growth at 0.015 ug/ml by CLSI broth microdilution method; type: functional
# [5] = system: Streptococcus sp. 'group B'; assay: microbe, parasite or virus in culture; conditions: read-out: INH
# Staphylococcus aureus [6] = assay: microbe, parasite or virus in culture; conditions: read-out: INH
smiles,measurement,setting,value
COc1cc(Cc2cnc(N)nc2N)c2c(c1OC)OC(C1CC1)C=C2 (configuration not stated),inhibition at 0.03 µg/mL,Staphylococcus aureus [1],12.8%
same,inhibition at 0.015 µg/mL,Staphylococcus aureus [2],0.4%
same,inhibition (INH),Enterococcus faecalis,25.5%
same,inhibition (INH),Staphylococcus aureus [3],0.1%
same,inhibition at 0.015 µg/mL,Staphylococcus aureus [4],0.3%
COc1cc(Cc2cnc(N)nc2N)cc(OC)c1OC [TRIMETHOPRIM],inhibition at 16 µg/mL,[5],100%
same,inhibition at 64 µg/mL,Staphylococcus aureus [6],94.6%

# Reference: ChEMBL document CHEMBL1649441, “Potency and bactericidal activity of iclaprim against recent clinical gram-positive isolates” (2009)
